Shown are actives, neighbours in structure and some others; about 2% of the full set was active somewhere.
CHRM1 PAM – human CHRM1 positive allosteric modulation; P11229; CHO-K1 hM1, Fluo-8 calcium fluorescence, ACh EC20; 0% = ACh EC20, 100% = maximal ACh; activation, % at 3 µM; actives 0.088% (n = 360,000); AID 588819; in the data active = activation above about 19%, passing the limit was not always enough
Target sequence (P11229 whole entry, looked up): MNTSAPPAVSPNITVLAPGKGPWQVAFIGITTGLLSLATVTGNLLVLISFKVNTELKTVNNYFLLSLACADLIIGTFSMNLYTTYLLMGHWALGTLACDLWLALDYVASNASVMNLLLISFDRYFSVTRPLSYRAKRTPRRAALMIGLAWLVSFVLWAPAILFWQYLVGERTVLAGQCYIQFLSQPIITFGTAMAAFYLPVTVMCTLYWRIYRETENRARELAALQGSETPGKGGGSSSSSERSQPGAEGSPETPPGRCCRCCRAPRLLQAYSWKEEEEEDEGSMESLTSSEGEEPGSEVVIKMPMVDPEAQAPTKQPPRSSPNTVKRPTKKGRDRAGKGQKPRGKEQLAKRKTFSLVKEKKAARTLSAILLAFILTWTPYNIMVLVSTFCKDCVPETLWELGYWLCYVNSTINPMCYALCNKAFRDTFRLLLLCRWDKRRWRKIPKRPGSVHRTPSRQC
M5 antag – blocks acetylcholine activation of human M5 receptor; actives 0.59% (n = 360,000); AID 624040; P08912; CHO-hM5 cells, Fluo-8 calcium fluorescence, ACh EC80; inhibition, % at 3 µM;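 active = inhibition above a per-plate cutoff, the mean of that plate's test compounds plus 3 SD, cut at about 27% in these data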;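 also: 0% = acetylcholine EC80 with DMSO and 100% = DMSO without agonist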
M1 antag – blocks human M1 muscarinic receptor | CHO-K1 hM1, Fluo-8 calcium fluorescence, ACh EC80 antagonist | actives 1.3% (n = 360,000) | inhibition, % at 3 µM | P11229;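 active = percent inhibition above its own plate's cutoff, namely the mean of that plate's compound wells plus 3 SD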;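 also: peak over basal fluorescence ratio during 140 s after agonist addition; 0% = ACh EC80 plus DMSO and 100% = DMSO alone without agonist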
CHRM1 agonist – agonists of human M1 muscarinic receptor | actives 0.33% (n = 360,000) | P11229 | CHO-K1 hM1, Fluo-8 calcium fluorescence, agonist mode; 0% DMSO, 100% acetylcholine EC100 | activation, % at 3 µM;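 active = activation above the run's mean compound activation plus 3 SD, cut at about 16% in these data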;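 also: peak over basal fluorescence ratio within a 140 s kinetic read after compound addition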
M5 ag – agonists of human muscarinic M5 receptor (CHRM5); P08912; CHO-K1 hM5 cells, Fluo-8 calcium fluorescence; 0% DMSO wells, 100% maximal acetylcholine response; activation, % at 3 µM; actives 0.19% (n = 360,000);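 active = activation above the run's mean over test compounds plus 3 SD, cut at about 23% in these data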;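 also: signal is peak over basal fluorescence ratio across the kinetic read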
M5 PAM – positive allosteric modulators of human muscarinic M5 receptor; CHO-K1 hM5, Fluo-8 calcium, ACh EC20 PAM; 0% = ACh EC20, 100% = ACh EC100; AID 624038; actives 0.3% (n = 360,000); activation, % at 3 µM;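 active = activation above the run cutoff, the mean activation of all test compounds plus 3 SD, cut at about 18% in these data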
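Probe or stimulus: acetylcholine, EC20 level; Assay system: human M5 receptor in CHO-K1 cells; Schedule: compound preincubation 140 s before EC20 acetylcholine addition; Technique: intracellular calcium via Fluo-8 fluorescence; Dosing: single-point, 3 µM nominal; Read-out basis: percent activation from peak-over-basal fluorescence ratio, scaled EC20-to-EC100 acetylcholine; Repeats: one well per compound, no replicates.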
* marks the source's active call; other numbers are inactive results; nt = no result given.

SMILES | CHRM1 PAM | M5 antag | M1 antag | CHRM1 agonist | M5 ag | M5 PAM
CCN(CC(=O)Nc1ccc(OC)cc1)C(=O)c1ccc(NS(=O)(=O)c2ccc(C(C)=O)cc2)cc1 | 12.6 | 6.4 | -10.4 | -0.4 | -1.8 | 1.6
COc1cccc(CN2CCCN(S(=O)(=O)c3ccc(Br)cc3)CC2)c1 | -21.1 | 16.3 | 37.3* | -2.1 | -12.3 | -29.3
CS(=O)(=O)N(CC(=O)N1CCCCCC1)c1ccccc1 | 5.1 | 7.9 | -17.1 | -4.2 | -7.1 | -0.4
CC(C)CC(=O)NC(=S)Nc1ccc(S(=O)(=O)NC(C)(C)C)cc1 | 2.9 | -1.9 | -0.5 | -2.7 | 2.5 | 0.9
O=C(NCCN1CCOCC1)N1c2ccccc2Sc2ccccc21 | -23.6 | 59.2* | 61.5* | -5.2 | -13.0 | -29.2
CCCS(=O)(=O)N1CCN(CC2CC3C=CC2C3)CC1 (stereo not given) | -5.2 | -5.0 | 0.2 | 21.9* | -5.8 | 7.7
C[C@H](CO)N1C[C@H](C)[C@@H](CN(C)C(=O)C2CC2)OCc2cnnn2CCCC1=O | 3.0 | 1.5 | -14.6 | -3.0 | 0.7 | 1.8
CC[N+](C)(C)c1cccc(O)c1 | -0.9 | -4.0 | -25.8 | 16.0* | 8.0 | -7.8
NC1=NC(=O)/C(=C\c2cccnc2)S1 | 11.2 | -1.1 | -1.1 | -5.2 | -4.5 | 0.9
Cc1ccc(C)c(OCc2cc(C(=O)NC3CCN(Cc4ccccc4)CC3)no2)c1 | -15.2 | 10.2 | 31.6* | 2.6 | -0.3 | -12.3
CC(C)(C)n1nnnc1C(c1ccccc1)N1CCN(c2ccc(C(F)(F)F)cn2)CC1 (stereo not given) | nt | -0.4 | nt | nt | -2.1 | 0.1
C=C(C)CSc1nc2sc3c(c2c(=O)n1-c1ccccc1)CCN(C)C3 | -24.4 | 7.9 | 36.0* | -10.9 | -6.9 | -1.2
CC(C)C(=O)N1CCCC1(C)C(=O)N(C)Cc1cccc2ccccc12 (stereo not given) | 21.3 | -4.8 | -16.8 | -0.2 | -1.1 | -2.9
CCCN1C(=O)/C(=C/c2c(NCCCOCC)nc3c(C)cccn3c2=O)SC1=S | 13.0 | -2.3 | -12.8 | 1.2 | -3.5 | 6.3
Cc1cc2c(cc1C)N(C(=O)CSC1=NCCS1)C(C)(C)c1ssc(=S)c1-2 | -29.0 | -1.4 | 54.0* | -12.3 | -5.6 | -16.4
CCn1cc(/C=N/NS(=O)(=O)c2ccc(OC)cc2)c(C)n1 | 13.8 | 16.6 | -34.3 | 20.7* | 21.7 | -3.2
COc1cc(NCCCC(C)N)c2ncccc2c1 (stereo not given) | 1.7 | 4.8 | -8.0 | -3.2 | -0.3 | 22.1*
CCN1C(Nc2ccccc2)=NC[C@@H]1Cc1ccccc1 | 1.9 | 1.8 | -2.3 | -10.5 | -8.5 | -0.6
CCOC(=O)C1C(=O)CC(C)(O)C(C(=O)OCC)C1c1ccc(N(CC)CC)cc1 (stereo not given) | 9.0 | 5.8 | -28.6 | -4.3 | -1.4 | -3.4
CN(C)S(=O)(=O)c1cccc(NC(=O)c2cccc(S(=O)(=O)N3CCCCCC3)c2)c1 | -21.0 | 14.1 | 32.5* | -4.5 | 0.5 | -24.0
CCN(CC)CCCNc1nc(N)c([N+](=O)[O-])c(N2CCCCCC2)n1 | -35.1 | 8.1 | 64.8* | -11.3 | -6.9 | -8.8
CCN1CCN(CCCNC(=O)c2ccc3c(c2)NC(=O)c2ccccc2S3)CC1 | -19.0 | -4.6 | 15.1 | -13.9 | -1.8 | -0.6
CCN(CC)CCOc1ccccc1C(C)=O | -33.6 | 15.6 | 39.6* | -14.2 | -10.4 | -15.8
COC(=O)C[C@H]1CC[C@H](NC(=O)Nc2ccccc2OC)[C@@H](CO)O1 | nt | 1.2 | nt | nt | 1.0 | 1.9
CC(C)NC(=O)C1(C)CCN1C(=O)c1ccccc1 (stereo not given) | 4.8 | 2.8 | -6.9 | -0.1 | -0.5 | 3.0
COc1cc(S(=O)(=O)N2CCN(C(=O)c3cccs3)CC2)ccc1NC(C)=O | 4.2 | -4.1 | -10.8 | -2.5 | -1.1 | 0.3
